{"data": "Published values of several laboratories", "TYK2 JH1": "Non-receptor tyrosine-protein kinase TYK2, JH1 (TYK2, Homo sapiens, UniProt P29597)", "TYK2 JH2": "Non-receptor tyrosine-protein kinase TYK2, JH2 (TYK2, Homo sapiens, UniProt P29597)", "TYK2": "Non-receptor tyrosine-protein kinase TYK2 (TYK2, Homo sapiens, UniProt P29597)", "note": "Lines come from different studies, so protocols differ."}
{"SMILES": "Cc1cnc(Nc2ccc(C(=O)N3CCC(N4CCCC4)CC3)cc2)nc1-c1cc2ccccc2s1", "target": "TYK2 JH1", "observed": "binding", "technique": "competition with immobilised ligand", "concentration": "1 µM", "remaining binding [%]": 6.7}
{"SMILES": "COc1cnc(Nc2cccc(S(N)(=O)=O)c2)nc1N1CCN(c2ccccc2)C(=O)C1", "target": "TYK2 JH1", "observed": "binding", "technique": "competition with immobilised ligand", "concentration": "1 µM", "remaining binding [%]": 39}
{"SMILES": "CCc1ccccc1C(=O)Nc1n[nH]c2c(C)c(F)c(C3C(C#N)=C(C)N(C)C(C)=C3C#N)cc12", "target": "TYK2 JH1", "observed": "cell-free assay", "technique": "competition with immobilised ligand", "concentration": "1 µM", "remaining binding [%]": 100}
{"SMILES": "N#Cc1ccccc1CSc1nnc2c(n1)[nH]c1ccccc12", "target": "TYK2 JH1", "observed": "binding", "technique": "competition with immobilised ligand", "concentration": "10 µM", "remaining binding [%]": 96}
{"SMILES": "CC1CCCN1c1nccc(-c2cnn3ncccc23)n1 (stereo not shown)", "target": "TYK2 JH1", "observed": "cell-free assay", "technique": "competition with immobilised ligand", "concentration": "1 µM", "remaining binding [%]": 100}
{"SMILES": "CNC(=O)[C@@H]1CC[C@@H](n2c(-c3ccc4cnccc4c3)nc3ccc(C(=O)NCc4cccc(C(N)=O)c4)cc32)C1", "target": "TYK2 JH1", "observed": "binding", "technique": "competition with immobilised ligand", "concentration": "1 µM", "remaining binding [%]": 99}
{"SMILES": "Cc1noc([C@H]2C[C@@H](c3ccc(C(F)(F)F)cc3)CN(C(=O)N3CCS(=O)(=O)C3)C2)n1", "target": "TYK2 JH1", "observed": "cell-free assay", "technique": "competition with immobilised ligand", "concentration": "1 µM", "remaining binding [%]": 100}
{"SMILES": "Nc1ncc2c(n1)-c1c([nH]c3ccc(C#CC4CC4)cc13)CCCC2", "target": "TYK2 JH2", "observed": "binding", "technique": "competition with immobilised ligand", "concentration": "1 µM", "remaining binding [%]": 73}
{"SMILES": "c1cnn2ncc(-c3ccnc(N4CCC45COC5)n3)c2c1", "target": "TYK2", "observed": "binding", "concentration": "1 µM", "remaining binding [%]": 66}
{"SMILES": "O=C(Nc1c[nH]nc1C(=O)NC1CCNCC1)c1cc(F)cc(F)c1", "target": "TYK2 JH2", "observed": "binding", "technique": "competition with immobilised ligand", "concentration": "1 µM", "remaining binding [%]": 100}
{"SMILES": "CN(C)c1ncc(F)c(-c2cnn3ncccc23)n1", "target": "TYK2", "observed": "binding", "concentration": "1 µM", "remaining binding [%]": 70}
{"SMILES": "O=C(NCCCN1CCOCC1)c1ccc(Nc2ncc(Cl)c(-c3ccc(Cl)s3)n2)cc1", "target": "TYK2 JH2", "observed": "binding", "technique": "competition with immobilised ligand", "concentration": "1 µM", "remaining binding [%]": 5.3}
{"SMILES": "CCN1CCN(Cc2ccc(C(=O)Nc3ccc(C)c(Oc4ccc5c(c4)CC(=O)N5)c3)cc2C(F)(F)F)CC1", "target": "TYK2 JH1", "observed": "binding", "technique": "competition with immobilised ligand", "concentration": "1 µM", "remaining binding [%]": 100}
{"SMILES": "COc1ncc2cc3ccccc3nc2c1C#N", "target": "TYK2 JH1", "observed": "cell-free assay", "technique": "competition with immobilised ligand", "concentration": "5 µM", "remaining binding [%]": 69}
{"SMILES": "CC(=O)Nc1c(C(C)=O)c(=O)n(C)c2nc(-c3ccc(Cl)cc3Cl)c(-c3ccc(Cl)cc3)cc12", "target": "TYK2 JH2", "observed": "cell-free assay", "technique": "competition with immobilised ligand", "concentration": "1 µM", "remaining binding [%]": 100}
{"SMILES": "COc1ccnn2ncc(-c3ccnc(N(C)C)n3)c12", "target": "TYK2", "observed": "binding", "concentration": "1 µM", "remaining binding [%]": 68}
{"SMILES": "O=C(c1ccc(Nc2ncc(Cl)c(-c3cc4ccccc4s3)n2)cc1)N1CCC(N2CCCC2)CC1", "target": "TYK2 JH1", "observed": "binding", "technique": "competition with immobilised ligand", "concentration": "1 µM", "remaining binding [%]": 7.1}
{"SMILES": "CN(C)c1ncnc(-c2ccc3nc(Nc4cc(CN5CCN(C(=O)CC(F)(F)F)CC5)ccn4)[nH]c3c2)c1Cl", "target": "TYK2 JH2", "observed": "cell-free assay", "technique": "competition with immobilised ligand", "concentration": "1 µM", "remaining binding [%]": 77}
{"SMILES": "O=C(NCCCN1CCOCC1)c1ccc(Nc2nccc(-c3cc4ccccc4s3)n2)cc1", "target": "TYK2 JH1", "observed": "binding", "technique": "competition with immobilised ligand", "concentration": "1 µM", "remaining binding [%]": 11}
{"SMILES": "c1cncc(-c2cccc(Nc3nccc(NC4CCCCC4)n3)c2)c1", "target": "TYK2 JH2", "observed": "binding", "technique": "competition with immobilised ligand", "concentration": "10 µM", "remaining binding [%]": 3.8}
{"SMILES": "N[C@@H]1CCN(c2nccc(-c3cnn4ncccc34)n2)C1", "target": "TYK2 JH1", "observed": "cell-free assay", "technique": "competition with immobilised ligand", "concentration": "1 µM", "remaining binding [%]": 100}
{"SMILES": "C[C@@H]1CN(c2ccc3ncc(-c4ccc5[nH]nc(C6CC6)c5c4)n3n2)C[C@H](C)O1", "target": "TYK2", "observed": "binding", "technique": "competition with immobilised ligand", "concentration": "50 nM", "remaining binding [%]": 88}
{"SMILES": "CCCOc1ccc([C@H]2[C@H](C(=O)O)[C@@H](c3ccc4c(c3)OCO4)CN2CC(=O)Nc2c(CC)cccc2CC)cc1", "target": "TYK2 JH2", "observed": "cell-free assay", "technique": "competition with immobilised ligand", "concentration": "1 µM", "remaining binding [%]": 80}
{"SMILES": "O=C(NCC1CCOCC1)c1n[nH]cc1NC(=O)c1c(F)cccc1F", "target": "TYK2 JH1", "observed": "binding", "technique": "competition with immobilised ligand", "concentration": "1 µM", "remaining binding [%]": 91}
{"SMILES": "CN(CCCC(F)(F)F)c1nccc(-c2cnn3ncccc23)n1", "target": "TYK2 JH1", "observed": "cell-free assay", "technique": "competition with immobilised ligand", "concentration": "1 µM", "remaining binding [%]": 100}
{"SMILES": "COc1cnc(Nc2cccc(S(N)(=O)=O)c2)nc1N1CCN(c2ccccc2)CC1", "target": "TYK2 JH2", "observed": "binding", "technique": "competition with immobilised ligand", "concentration": "1 µM", "remaining binding [%]": 85}
{"SMILES": "CC(=O)c1c(NS(C)(=O)=O)c2cc(-c3ccc(Cl)cc3)c(-c3ccc(Cl)cc3Cl)nc2n(C)c1=O", "target": "TYK2 JH2", "observed": "cell-free assay", "technique": "competition with immobilised ligand", "concentration": "1 µM", "remaining binding [%]": 89}
{"SMILES": "FC(F)(F)Oc1cccc(-c2cnc3ccc(-c4ccncc4)nn23)c1", "target": "TYK2 JH1", "observed": "binding", "technique": "competition with immobilised ligand", "concentration": "5 µM", "remaining binding [%]": 53}
{"SMILES": "CN1CCN(c2ccc(Nc3nccc(-c4cccc([N+](=O)[O-])c4)n3)cc2C(F)(F)F)CC1", "target": "TYK2", "observed": "binding", "concentration": "10 µM", "remaining binding [%]": 0}
{"SMILES": "C[C@H](c1ccc(F)cc1)N(Cc1cccc(C(=O)O)c1)C(=O)c1cnc2ccccc2c1", "target": "TYK2 JH2", "observed": "cell-free assay", "technique": "competition with immobilised ligand", "concentration": "1 µM", "remaining binding [%]": 92}
{"SMILES": "O=C(c1ccc(Nc2nccc(-c3cc4ccccc4s3)n2)cc1)N1CCC(N2CCCC2)CC1", "target": "TYK2 JH1", "observed": "binding", "technique": "competition with immobilised ligand", "concentration": "1 µM", "remaining binding [%]": 13}
{"SMILES": "COc1cccc(CNC(=O)c2nc3scc(COCc4ccc(C(=O)O)cc4)c3c(=O)[nH]2)c1", "target": "TYK2 JH2", "observed": "cell-free assay", "technique": "competition with immobilised ligand", "concentration": "1 µM", "remaining binding [%]": 79.8}
{"SMILES": "O=C(c1ccc(Nc2ncc(Cl)c(-c3ccc(Cl)s3)n2)cc1)N1CCC(N2CCCC2)CC1", "target": "TYK2 JH2", "observed": "binding", "technique": "competition with immobilised ligand", "concentration": "1 µM", "remaining binding [%]": 0.2}
{"SMILES": "CN(C)c1nccc(-c2cnn3ncccc23)n1", "target": "TYK2 JH1", "observed": "cell-free assay", "technique": "competition with immobilised ligand", "concentration": "1 µM", "remaining binding [%]": 51}
